This note sets out measurements from PMC10629916 (Journal of Food and Drug Analysis, 2023).

SMILES strings stand for the structures.

The format of data set [1] is in vivo, Male Wistar Rats. Conditions: male, Wistar, rat, plasma, po, 800 mg/kg. Summed up: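 Male Wistar rats (200–250 g) dosed orally with the prescription extract at 800 mg/kg. Plasma was stored at −80 °C, then precipitated with MeOH (1:3). Analysis was by UPLC-MS/MS MRM with oxacillin as internal standard. Parameters came from noncompartmental analysis, reported as mean ± SD.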

Data set [2] is described as follows: Stability test of the 2 analytes in rat plasma. Type of data set: in vitro ADME. Summed up: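 Rat plasma QC samples at low, middle and high levels were assayed in triplicate. They were MeOH-precipitated (1:3), spun at 4500 rpm and 4 °C for 10 min, dried and redissolved in MeOH. The processed samples were held in the autosampler for 12 h and then quantified by UPLC-MS/MS against oxacillin internal standard. Samples counted as stable if bias was within ±15% of nominal.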

Where [3] appears, read: Normal temperature (auto-sampler 12 h), nominal conc 15.62 ng/mL.
The mark [4] stands for this setting: Normal temperature (auto-sampler 12 h), nominal conc 31.25 ng/mL.
Where [5] appears, read: −80 (storage at −80 °C), nominal conc 15.62 ng/mL.
[6] abbreviates: −80 (storage at −80 °C), nominal conc 31.25 ng/mL.
Setting [7] is: −80 FT (three freeze–thaw cycles), nominal conc 15.62 ng/mL.
Setting [8] is: −80 FT (three freeze–thaw cycles), nominal conc 31.25 ng/mL.

As to `C[C@@H]1O[C@@H](OC[C@H]2O[C@@H](Oc3cc(O)c4c(c3)O[C@H](c3ccc(O)cc3)CC4=O)[C@H](O)[C@@H](O)[C@@H]2O)[C@H](O)[C@H](O)[C@H]1O` [Narirutin], in data set [1], the area under the curve AUC(0-inf) was determined as 20.2 ± 11.9 ng·h/mL. Moreover, in data set [1], the AUC(0-t) amounted to 11 ± 5.91 ng·h/mL. In addition, the Cmax in data set [1] was determined as 3.29 ± 1.63 ng/mL. In data set [1], this molecule gave an MRT inf of 8.22 ± 2.65 h. Moreover, in data set [1], the Tmax was 1.01 ± 1.22 h. This molecule had a half-life in data set [1] of 4.76 ± 1.76 h. Also, the “Accuracy (RE, %)” value is listed as 11.32% in data set [2] (setting [3]); −2.84% in data set [2] (setting [4]); −1.48% in data set [2] (−80 (storage at −80 °C), nominal conc 0.48 ng/mL); 9.87% in data set [2] (setting [5]); −3.53% in data set [2] (setting [6]); −3.82% in data set [2] (−80 FT (three freeze–thaw cycles), nominal conc 0.48 ng/mL). In addition, the “Accuracy (RE, %)” value in data set [2] (setting [7]) is recorded as 12.58%; in data set [2] (setting [8]), −3.1%. Further, the Observed in data set [2] (setting [3]) was 17.94 ± 0.15; in data set [2] (setting [4]) it was 31.04 ± 0.22; in data set [2] (setting [5]) it was 17.94 ± 0.15; in data set [2] (setting [6]) it was 31.04 ± 0.22; in data set [2] (setting [7]), 17.94 ± 0.15; in data set [2] (setting [8]), 31.04 ± 0.22.

The term AUC(0-inf) denotes the area under the concentration-time curve extrapolated to infinity. The low end stands for low exposure, the high end for high exposure. The term AUC(0-t) denotes exposure summed from dosing to a finite time, without extrapolation to infinity. The term Cmax denotes the peak of the concentration-time curve. The term MRT inf denotes a mean duration of stay, worked out from the concentration-time curve. The Tmax is the time from dosing to the highest level. What is called half-life is the time in which the quantity being followed falls by half. Read a high half-life as slow decline.
